# Rows were chosen to be rich in hits. Some 2.8% of all compounds tested hit in one or more screens of this group.
# DENV2 CPE: DENV2-induced cell death inhibition. DENV2-infected cells, cytopathic effect rescue, plate reader. hit rate 1.7% among 350,000. CPE inhibition, % at 9.99 µM. AID 651640; in the data active = CPE inhibition above about 20%, passing the limit was not always enough; tested in BHK-21 cells;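 note: 0% = median of neutral control wells and 100% = median of positive control wells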
# SIRT5 block: blocks human SIRT5 desuccinylation of peptide. Q9NXA8. Purified SirT5, succinyl-peptide AMC, trypsin-coupled fluorescence. inhibition, % at 15 µM. hit rate 1.1% among 330,000. AID 652115; in the data active = inhibition above about 15%
# Target sequence (Q9NXA8 whole entry, looked up): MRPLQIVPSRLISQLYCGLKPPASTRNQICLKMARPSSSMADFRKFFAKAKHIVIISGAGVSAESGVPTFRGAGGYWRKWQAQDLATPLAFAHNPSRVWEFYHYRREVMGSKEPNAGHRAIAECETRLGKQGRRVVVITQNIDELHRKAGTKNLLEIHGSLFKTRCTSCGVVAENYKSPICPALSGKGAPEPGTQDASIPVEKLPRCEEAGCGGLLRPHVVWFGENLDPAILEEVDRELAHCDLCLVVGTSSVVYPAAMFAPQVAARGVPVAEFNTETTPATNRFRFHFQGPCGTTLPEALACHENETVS
# E-selectin induc: E-selectin induction on HUVECs; P16581; HUVEC E-selectin immunofluorescence imaging; normalized: neutral wells 0, TNF-alpha wells 100; activation, % at 7.58 µM; hit rate 0.37% among 260,000; AID 686992;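 active = mean E-selectin-positive cell signal at least 10% of the positive control, reached in at least 60% of replicates, without over 20% cell loss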
#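 Assay system: HUVEC, human umbilical vein endothelial cells / Amount: 3,000 HUVEC/well / Controls: TNF-alpha positive control, DMSO neutral control / Compound dosing: single concentration / Medium: EGM-2 over gelatin coat / Evaluation: percent E-selectin-positive cells / Signal: immunofluorescence imaging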
# * hit, by the source's call; ? = inconclusive; . = not tested or not shown; ! = not active in a repeat.
SMILES,DENV2 CPE,SIRT5 block,E-selectin induc
C[C@H](CO)N1C[C@H](C)[C@@H](CN(C)C(=O)NC2CCCCC2)OCCCC[C@H](C)Oc2ccc(NC(=O)Nc3ccc(C(F)(F)F)cc3)cc2C1=O,?,4.1,1.9
C[C@@H]1CN([C@H](C)CO)C(=O)c2cccc(NS(=O)(=O)c3ccccc3)c2O[C@@H]1CN(C)S(=O)(=O)c1cn(C)cn1,-1.2,1.2,0.2
CO[C@@H]1CN(C)C(=O)c2ccc(NC(=O)c3cccc(F)c3)cc2OC[C@@H](C)N(C)C[C@@H]1C,-2.4,-3.9,0.0
CN1C(=O)c2cc(NC(=O)c3ccc(F)c(F)c3)ccc2OC[C@H]2O[C@@H](CC(=O)N[C@@H]3CCN(Cc4ccccc4)C3)CC[C@@H]21,13.3,-1.9,0.1
Cc1ccc(-c2ccc([C@H]3[C@@H](CO)N4CCCCN(S(=O)(=O)c5cccc(C)c5)C[C@H]34)cc2)cc1,-4.5,18.8*,.
C[C@@H]1CN([C@@H](C)CO)C(=O)c2cc(NC(=O)Nc3cccc4ccccc34)ccc2O[C@H]1CN(C)CC1CCCCC1,34.0*,0.1,19.6
CN1c2ccc(-c3ccc(F)cc3)cc2[C@H]2[C@H](CCN2S(=O)(=O)c2cccc(F)c2)[C@@H]1CO,-28.2,4.2,2.1
Cc1ccc2oc(C(=O)N(Cc3ccncc3)CC3CCCO3)c(C)c2c1 (stereo unspecified),47.5*,3.1,-1.2
COc1ccc2c(CC(=O)NNC(=O)c3ccc(C)cc3)coc2c1,-4.2,20.6*,0.0
C[C@H](NC(=O)C[C@@H]1CC[C@@H](NC(=O)C2CCOCC2)[C@H](CO)O1)c1ccccc1,-3.7,-2.8,0.4
CN1C(=O)c2cc(NC(=O)C3CC3)ccc2OC[C@@H]2O[C@@H](CC(=O)NCc3cccc(F)c3)CC[C@@H]21,-6.9,.,0.2
O=C(N[C@@H]1C=C[C@H](CC(=O)N2CCN(c3ccccc3)CC2)O[C@@H]1CO)c1ccncc1,-5.9,2.4,0.4
C[C@@H]1CN([C@H](C)CO)S(=O)(=O)c2ccc(/C=C/c3ccccc3)cc2O[C@@H]1CN(C)C(=O)Nc1cc(F)ccc1F,-2.8,25.1*,0.6
C[C@H]1CN([C@@H](C)CO)C(=O)c2cccc(NS(C)(=O)=O)c2O[C@H]1CN(C)C(=O)NC1CCCCC1,-5.7,-8.9,.
COc1ccc(CN(C)C[C@@H]2OCCCC[C@@H](C)Oc3ccc(NS(=O)(=O)c4cccs4)cc3C(=O)N([C@H](C)CO)C[C@@H]2C)cc1,-10.7,4.0,0.0
CO[C@H]1CN(C)C(=O)c2cc(NS(=O)(=O)c3cccc(F)c3)ccc2OC[C@H](C)NC[C@H]1C,8.3,14.5,0.1
O=C(Nc1cccc(F)c1)N1C[C@H]2[C@@H](c3ccccc31)[C@@H](CO)N2C(=O)Cc1ccccc1,12.4,-11.4,-0.3
CCNC(=O)C[C@@H]1CC[C@H](NS(=O)(=O)c2ccc(C)cc2)[C@@H](CO)O1,-7.4,0.5,-0.1
COc1ccc(S(=O)(=O)N(C)C[C@@H]2Oc3ccc(NC(=O)Nc4ccc(F)cc4)cc3CC(=O)N([C@H](C)CO)C[C@@H]2C)cc1,0.6,.,0.3
CC(=O)Nc1ccc2c(c1)C(=O)N(C)[C@@H]1CC[C@@H](CC(=O)NCc3ccc(Cl)cc3)O[C@H]1CO2,-1.0,.,0.0
C[C@@H]1CCCCO[C@H](CN(C)Cc2ccc(C(F)(F)F)cc2)[C@H](C)CN([C@@H](C)CO)C(=O)c2cc(NS(=O)(=O)c3ccc(F)cc3)ccc2O1,7.5,-0.5,-0.1
O=C(C1CCCCC1)N1C[C@@H](O)[C@H](n2cc(-c3ccc(F)cc3)nn2)C[C@@H]1c1ccccc1,-4.9,28.0*,-0.1
Cc1cc(C)c(OCCCNC2CCCC2)c(Br)c1,28.5*,.,.
O=C(NCCCN=C1NS(=O)(=O)c2ccccc21)c1ccco1,-4.5,0.1,.
COc1ccc2c3c(n(C)c2c1)[C@H](CO)N(Cc1nccs1)CC31CCN(C)CC1,9.8,.,-0.3
SMILES,DENV2 CPE,SIRT5 block,E-selectin induc
CCCC#Cc1ccc2c(c1)O[C@H](CN(C)Cc1cccnc1)[C@H](C)CN([C@@H](C)CO)S2(=O)=O,-11.1,0.9,0.2
Cc1cc2nc(-c3ccccc3)c(CC3CCCCC3)n2c(C)c1Br,-12.4,0.7,0.4
CCOC(=O)C1=CCN(S(=O)(=O)c2ccccc2Cl)C1c1ccc(Cl)c(Cl)c1 (stereo unspecified),-4.6,-2.0,-0.1
C[C@H](CO)N1C[C@H](C)[C@@H](CN(C)S(=O)(=O)c2ccc(C(F)(F)F)cc2)OCc2ccccc2-c2ccccc2C1=O,-1.9,.,3.2
COC(=O)C(N)Cc1ccc(O)cc1 (stereo unspecified),.,.,2.2
C[C@H]1CN([C@@H](C)CO)S(=O)(=O)c2ccc(-c3cncnc3)cc2O[C@H]1CN(C)C(=O)CC1CC1,3.1,-1.1,0.7
Cc1ccccc1S(=O)(=O)N1CC[C@@H]2[C@H]1c1cc(-c3ccc(C#N)cc3)ccc1N(C)[C@H]2CO,26.5*,-6.1,-0.1
CNC(=O)C1=C[C@H](c2csc3ccccc23)C[C@H](OCc2ccc(CO)cc2)O1,-1.7,-0.6,.
COc1cc2c(cc1OC)C(C)N(C(=O)c1sccc1C)CC2 (stereo unspecified),-2.4,5.0,.
OCC[C@H]1C[C@@H](O)[C@H](O)[C@@]2(Cc3ccccc3CCO2)O1,22.9*,-0.1,0.0
C[C@@H]1CCCCO[C@H](CN(C)Cc2ccc(C(F)(F)F)cc2)[C@@H](C)CN([C@@H](C)CO)C(=O)c2cc(NS(C)(=O)=O)ccc2O1,.,.,0.1
Cc1ccc(S(=O)(=O)Nc2ccc3c(c2)C(=O)N([C@@H](C)CO)C[C@@H](C)[C@H](CN(C)Cc2ccccc2)OCCCC[C@H](C)O3)cc1,-6.9,17.2*,.
Cc1ccc(-n2nc3c(c2NC(=O)c2ccco2)CS(=O)C3)c(C)c1 (stereo unspecified),55.3*,-0.4,0.7
Cc1cccc(CNC(=O)Cn2ccc3cc(S(=O)(=O)N4CCCC4)ccc32)c1,1.6,15.7*,.
C[C@H]1CN([C@@H](C)CO)C(=O)c2cc(NC(=O)CCN3CCOCC3)ccc2O[C@H]1CN(C)Cc1ccncc1,-1.2,-4.7,-11.1
C[C@H]1CN([C@@H](C)CO)C(=O)c2cc(NC(=O)C3CCCCC3)ccc2O[C@H]1CN(C)Cc1ccc(-c2ccccc2)cc1,-3.1,40.2*!,0.0
O=C(c1ccccn1)N1C[C@@H]2[C@H](c3ccccc31)[C@@H](CO)N2C(=O)Nc1ccccc1F,-4.1,4.1,0.0
Cc1noc(C)c1S(=O)(=O)Nc1cccc2c1O[C@H](CN(C)C(=O)Nc1ccccc1)[C@H](C)CN([C@@H](C)CO)C2=O,2.7,2.6,-0.1

# Screens as filed in PubChem BioAssay.
